# Source: ChEMBL document CHEMBL1136767, “Novel nonimidazole histamine H3 receptor antagonists: 1-(4-(phenoxymethyl)benzyl)piperidines and related compounds” (J Med Chem, 2003)
# Tests used:
# [1] = target: Histamine H3 receptor (Mus musculus) (UniProt P58406); test: In vivo effects in mice against H3 receptor on N6-methylhistamine levels in brain (following oral dosing of compound); assay type: functional, organism-based
# How it was run: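 Swiss mice fasted 24 h, dosed orally; decapitated 90 min later and cerebral cortex homogenized in ice-cold 0.4 M perchloric acid. Nτ-methylhistamine measured by radioimmunoassay.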
# Histamine H3 receptor [2] = target: T1, Histamine H3 receptor (Homo sapiens, UniProt Q9Y5N1); test: Displacement of [125I]iodoproxyfan from human histamine H3 receptor expressing CHO cells; assay type: cell-based
# Histamine H3 receptor [3] = target: Histamine H3 receptor (Cavia porcellus, UniProt Q9JI35); test: Potency at histamine H3 receptor subtype, was tested on guinea pig right ileum; assay type: tissue-based; details: read-out: pA2 (converted)
# Histamine H2 receptor = Histamine H2 receptor (Cavia porcellus, UniProt P47747); test: Potency at histamine H2 receptor subtype, was tested on guinea pig right atrium; assay type: tissue-based, Cardiac atrium; details: read-out: pA2 (converted)
# Histamine H1 receptor = Histamine H1 receptor (Cavia porcellus, UniProt P31389); test: Potency at histamine H1 receptor subtype, was tested on guinea pig right ileum; assay type: tissue-based; details: read-out: pA2 (converted)
# Histamine H3 receptor [4] = target: T1, Histamine H3 receptor; test: biochemical
# [5] = target: Histamine N-methyltransferase (Rattus norvegicus, UniProt Q01984); test: Compound was tested against histamine N-methyl-transferase in rat brain [EC 2.1.1.8](relative weak affinity on rat enzyme); assay type: tissue-based
# Chain of Histamine N-methyltransferase (Q01984 whole entry): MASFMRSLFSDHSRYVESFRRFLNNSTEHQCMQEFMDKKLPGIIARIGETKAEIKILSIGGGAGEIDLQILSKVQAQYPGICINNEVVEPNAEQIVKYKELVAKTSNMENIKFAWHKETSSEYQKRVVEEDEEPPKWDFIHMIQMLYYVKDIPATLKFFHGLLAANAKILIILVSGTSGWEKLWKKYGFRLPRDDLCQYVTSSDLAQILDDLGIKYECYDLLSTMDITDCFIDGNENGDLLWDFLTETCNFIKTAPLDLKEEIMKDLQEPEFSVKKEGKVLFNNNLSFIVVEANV
# Chain of Histamine H1 receptor (P31389 whole entry): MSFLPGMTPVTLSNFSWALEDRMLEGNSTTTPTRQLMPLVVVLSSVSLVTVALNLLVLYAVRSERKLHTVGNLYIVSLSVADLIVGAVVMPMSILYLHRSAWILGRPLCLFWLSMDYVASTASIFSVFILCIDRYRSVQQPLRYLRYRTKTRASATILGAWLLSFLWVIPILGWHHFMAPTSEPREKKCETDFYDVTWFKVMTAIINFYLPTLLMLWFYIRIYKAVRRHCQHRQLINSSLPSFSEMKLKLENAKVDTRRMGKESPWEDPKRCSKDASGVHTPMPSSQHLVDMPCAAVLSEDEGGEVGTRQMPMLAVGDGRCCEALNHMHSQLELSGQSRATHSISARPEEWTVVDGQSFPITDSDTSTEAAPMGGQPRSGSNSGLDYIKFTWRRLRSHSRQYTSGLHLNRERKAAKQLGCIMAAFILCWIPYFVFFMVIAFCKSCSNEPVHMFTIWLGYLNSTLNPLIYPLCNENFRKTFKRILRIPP
# Chain of Histamine H3 receptor (Cavia porcellus, UniProt Q9JI35) (Q9JI35 whole entry): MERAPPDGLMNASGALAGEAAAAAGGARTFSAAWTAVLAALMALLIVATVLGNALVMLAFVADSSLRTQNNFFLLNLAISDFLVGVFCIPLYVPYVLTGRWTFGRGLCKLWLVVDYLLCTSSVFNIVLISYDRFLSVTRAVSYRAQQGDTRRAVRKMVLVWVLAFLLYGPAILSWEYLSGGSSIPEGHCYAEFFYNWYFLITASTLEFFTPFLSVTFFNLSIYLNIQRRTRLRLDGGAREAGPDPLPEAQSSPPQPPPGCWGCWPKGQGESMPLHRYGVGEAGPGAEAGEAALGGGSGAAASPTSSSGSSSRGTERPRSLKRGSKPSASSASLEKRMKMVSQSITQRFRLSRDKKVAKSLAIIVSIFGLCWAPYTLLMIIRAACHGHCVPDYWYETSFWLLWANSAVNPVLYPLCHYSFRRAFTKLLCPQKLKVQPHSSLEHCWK
# Chain of Histamine H3 receptor (Mus musculus) (P58406 whole entry): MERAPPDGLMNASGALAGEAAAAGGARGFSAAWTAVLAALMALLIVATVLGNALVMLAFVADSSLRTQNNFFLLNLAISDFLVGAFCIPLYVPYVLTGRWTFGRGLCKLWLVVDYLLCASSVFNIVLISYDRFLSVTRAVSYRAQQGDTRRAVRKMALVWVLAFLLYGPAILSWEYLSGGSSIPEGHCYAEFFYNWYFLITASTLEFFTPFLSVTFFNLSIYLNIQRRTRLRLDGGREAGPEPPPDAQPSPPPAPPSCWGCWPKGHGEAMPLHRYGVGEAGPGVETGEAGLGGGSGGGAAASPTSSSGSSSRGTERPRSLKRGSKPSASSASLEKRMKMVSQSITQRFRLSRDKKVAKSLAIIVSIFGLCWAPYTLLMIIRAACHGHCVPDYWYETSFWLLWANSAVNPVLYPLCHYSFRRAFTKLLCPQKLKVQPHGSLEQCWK
# T1 sequence (Q9Y5N1 whole entry): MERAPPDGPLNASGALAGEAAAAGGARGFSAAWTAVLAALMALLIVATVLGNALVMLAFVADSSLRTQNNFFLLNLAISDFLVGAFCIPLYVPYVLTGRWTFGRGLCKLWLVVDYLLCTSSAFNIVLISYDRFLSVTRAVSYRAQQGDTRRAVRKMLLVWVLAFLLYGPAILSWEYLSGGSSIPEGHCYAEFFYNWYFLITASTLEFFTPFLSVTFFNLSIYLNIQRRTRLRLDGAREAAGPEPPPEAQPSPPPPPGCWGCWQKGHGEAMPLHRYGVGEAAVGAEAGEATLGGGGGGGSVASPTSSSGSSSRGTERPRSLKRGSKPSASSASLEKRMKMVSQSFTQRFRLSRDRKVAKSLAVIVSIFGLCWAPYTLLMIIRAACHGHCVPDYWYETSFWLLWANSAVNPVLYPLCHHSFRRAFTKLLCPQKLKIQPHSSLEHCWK
# Chain of Histamine H2 receptor (P47747 whole entry): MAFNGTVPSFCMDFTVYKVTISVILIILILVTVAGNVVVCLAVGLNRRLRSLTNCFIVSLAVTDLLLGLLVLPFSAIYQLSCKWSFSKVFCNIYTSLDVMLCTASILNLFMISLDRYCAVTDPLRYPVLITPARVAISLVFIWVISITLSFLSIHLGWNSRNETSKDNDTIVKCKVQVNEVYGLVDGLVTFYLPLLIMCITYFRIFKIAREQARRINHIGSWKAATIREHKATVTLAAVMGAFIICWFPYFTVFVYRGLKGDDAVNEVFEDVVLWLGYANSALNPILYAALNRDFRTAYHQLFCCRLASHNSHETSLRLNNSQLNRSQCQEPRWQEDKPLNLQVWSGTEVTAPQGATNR
SMILES,ED50 [1] [mg/kg],Ki (Histamine H3 receptor [2]) [nM],further results
c1cc(CN2CCCCC2)ccc1COc1ccc(C2CCCC2)cc1,3.1,201,–
CCN(CC)Cc1ccc(COc2ccc(C(C)=O)cc2)cc1,3.4,91,–
c1cn(-c2ccc(OCc3ccc(CN4CCCCC4)cc3)cc2)cn1,4,27,Kb (Histamine H3 receptor [3]): 15.8 nM
C(=C\c1ccc(OCc2ccc(CN3CCCCC3)cc2)cc1)/c1ccccc1,> 10,761,–
Cc1cc(OCc2ccc(CN3CCCCC3)cc2)ccc1Cl,> 10,42,–
c1ccc(OCc2ccc(CN3CCCCC3)cc2)cc1,30,227,–
COc1ccc(OCc2ccc(CN3CCCCC3)cc2)cc1,20,119,–
CC(=O)c1ccc(OCCCc2c[nH]cn2)cc1,0.24,87,–
CO/N=C(\C)c1ccc(OCc2ccc(CN3CCCCC3)cc2)cc1,6.4,129,Kb (Histamine H2 receptor): 3980 nM; Kb (Histamine H3 receptor [3]): 288 nM; Kb (Histamine H1 receptor): 3470 nM
C/C(=N\O)c1ccc(OCc2ccc(CN3CCCCC3)cc2)cc1,5,55,Kb (Histamine H2 receptor): 14100 nM; Kb (Histamine H3 receptor [3]): 85.1 nM; Kb (Histamine H1 receptor): 7940 nM
CC(=O)c1ccc(OCc2ccc(CN3CCCCCC3)cc2)cc1,4.3,37,Kb (Histamine H3 receptor [3]): 30.9 nM
O=[N+]([O-])c1ccc(OCCCCCN2CCCC2)cc1,1.1,–,Ki (Histamine H3 receptor [4]): 39 nM
CC(=O)c1ccc(OCc2ccc(CN3CCCC3)cc2)cc1,1.9,26,Kb (Histamine H2 receptor): 7760 nM; Kb (Histamine H3 receptor [3]): 18.2 nM; Kb (Histamine H1 receptor): 9330 nM
CCCc1ccc(OCc2ccc(CN3CCCCC3)cc2)cc1,4.3,257,–
Cc1ccc(OCc2ccc(CN3CCCCC3)cc2)cc1,1.8,–,–
FC(F)(F)c1ccc(OCc2ccc(CN3CCCCC3)cc2)cc1,> 10,125,–
c1ccc(CCc2ccc(OCc3ccc(CN4CCCCC4)cc3)cc2)cc1,30,890,–
Ic1ccc(OCc2ccc(CN3CCCCC3)cc2)cc1,> 10,107,–
c1cc(CN2CCCCC2)ccc1COc1ccc2c(c1)CCC2,1.9,87,–
c1cc(CN2CCCCC2)ccc1COc1ccc(CN2CCCCC2)cc1,9.6,2.8,Kb (Histamine H3 receptor [3]): 38 nM
Clc1ccc(OCc2ccc(CN3CCCCC3)cc2)cc1,> 10,124,–
c1ccc(COc2ccc(OCc3ccc(CN4CCCCC4)cc3)cc2)cc1,> 30,550,–
CCCCc1ccc(OCc2ccc(CN3CCCCC3)cc2)cc1,2.8,169,–
CC(=O)c1ccc(OCc2ccc(CN3CCCCC3)cc2)cc1,3.9,84,IC50 [5]: 10400 nM; Kb (Histamine H2 receptor): 10200 nM; Kb (Histamine H3 receptor [3]): 61.7 nM; Kb (Histamine H1 receptor): 4570 nM

# Now from value to compound, other results behind:
ED50 [1] [mg/kg],Ki (Histamine H3 receptor [2]) [nM],SMILES,further results
> 10,114,Brc1ccc(OCc2ccc(CN3CCCCC3)cc2)cc1,–
> 10,238,c1ccc(Cc2ccc(OCc3ccc(CN4CCCCC4)cc3)cc2)cc1,–
> 10,167,Clc1ccc(OCc2ccc(CN3CCCCC3)cc2)cc1Cl,–
10,90,c1ccc(NCc2ccc(OCc3ccc(CN4CCCCC4)cc3)cc2)cc1,–
> 10,95,Fc1cc(OCc2ccc(CN3CCCCC3)cc2)ccc1Cl,–
10,88,CCCOc1ccc(OCc2ccc(CN3CCCCC3)cc2)cc1,–
2.8,157,O=C(c1ccc(OCc2ccc(CN3CCCCC3)cc2)cc1)C1CCCC1,Kb (Histamine H3 receptor [3]): 30.9 nM
3,–,CCCCCc1ccc(OCc2ccc(CN3CCCCC3)cc2)cc1,–
20,334,Cc1cccc(OCc2ccc(CN3CCCCC3)cc2)c1,–
3.5,92,c1cc(CN2CCCCC2)ccc1COc1ccc2c(c1)CCCC2,–
> 10,530,c1ccc(Oc2ccc(OCc3ccc(CN4CCCCC4)cc3)cc2)cc1,–
5.9,66,O=C(c1ccc(OCc2ccc(CN3CCCCC3)cc2)cc1)C1CC1,–
4.8,149,Cc1ccc(OCc2ccc(CN3CCCCC3)cc2)cc1C,–
3,253,CC(C)c1ccc(OCc2ccc(CN3CCCCC3)cc2)cc1,–
2.2,163,CCc1ccc(OCc2ccc(CN3CCCCC3)cc2)cc1,–
15,123,Fc1ccc(OCc2ccc(CN3CCCCC3)cc2)cc1,–
